UBC13 inh: inhibitors of human UBC13 polyubiquitin chain formation; TR-FRET; AID 485273; inhibition, % at 20 µM; actives 0.47% (n = 330,000); in the data active = inhibition above about 45%, passing the limit was not always enough; inconclusive = no clear call, values can overlap the other calls
Target sequence (P61088 whole entry, looked up): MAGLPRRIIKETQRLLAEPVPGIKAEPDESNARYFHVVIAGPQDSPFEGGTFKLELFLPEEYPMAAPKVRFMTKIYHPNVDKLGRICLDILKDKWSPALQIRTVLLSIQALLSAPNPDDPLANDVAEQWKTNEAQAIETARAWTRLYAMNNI
Rin1-Abl PPI inh: inhibitors of human Rin1-Abl protein interaction; P00519+Q13671; TR-FRET Rin1/Abl binding, biochemical; inhibition, % at 7.35 µM; actives 0.4% (n = 360,000); in the data active = inhibition above about 5%, passing the limit was not always enough
GSTO1 inh: GSTO1 inhibition, counter-screen for RBBP9 inhibitors | inhibition, % at 5.96 µM | AID 1974 | P78417 | recombinant GSTO1, activity-based probe fluorescence polarization | actives 1.1% (n = 300,000);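 active = inhibition above the campaign mean inhibition plus 3 SD, cut at about 35% in these data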;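 note: 0% = GSTO1-1 with DMSO and 100% = wells lacking GSTO1-1 enzyme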
Target sequence (P78417 whole entry, looked up): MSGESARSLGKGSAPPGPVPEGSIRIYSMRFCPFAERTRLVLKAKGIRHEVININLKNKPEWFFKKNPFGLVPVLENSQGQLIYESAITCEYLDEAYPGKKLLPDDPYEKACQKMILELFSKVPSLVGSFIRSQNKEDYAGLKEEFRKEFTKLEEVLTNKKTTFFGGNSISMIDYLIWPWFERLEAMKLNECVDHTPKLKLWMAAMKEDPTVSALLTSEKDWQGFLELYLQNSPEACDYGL
Apaf-1 inh: human Apaf-1 inhibition | O14727 | reconstituted apoptosome caspase-3 activity, DEVD-Rh110 fluorescence | inhibition, % at 20 µM | actives 0.71% (n = 330,000) | AID 489030; active = inhibition of at least 40% at 20 µM;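 note: plate controls were DMSO wells for no effect and DEVD-CHO caspase inhibitor wells for full effect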
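System – cell-free apoptosome with Apaf-1, procaspase-3 and caspase-9 · Buffer or medium – pH 7.5 Hepes buffer with CHAPS, BSA, DTT · Also added – cytochrome c with DEVD-Rh110 · Times – 30 min compound preincubation, 50 min activation, room temperature · Technique – Rh110 fluorescence intensity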
UBC9 SUMO inh: blocks human SUMOylation mediated by UBC9; P63279; HTRF SUMOylation assay, SAE1/SAE2 + UBC9, in vitro; inhibition, % at 35 µM; actives 0.36% (n = 290,000); AID 2006; in the data active = inhibition above about 50%, passing the limit was not always enough; inconclusive = no clear call, values can overlap the other calls
Target sequence (P63279 whole entry, looked up): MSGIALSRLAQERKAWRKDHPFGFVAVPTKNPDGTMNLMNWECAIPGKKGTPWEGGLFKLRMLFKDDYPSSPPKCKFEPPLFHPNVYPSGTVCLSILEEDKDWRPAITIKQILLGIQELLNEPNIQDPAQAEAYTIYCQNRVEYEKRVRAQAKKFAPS
PAD4 FP inh: blocks human protein arginine deiminase 4; Q9UM07; inhibition, % at 6.36 µM; AID 485272; actives 0.41% (n = 330,000); recombinant PAD4, RCA probe fluorescence polarization;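 active = percent inhibition above a cutoff equal to the mean of all tested compounds plus 3 SD, cut at about 15% in these data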;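 note: 0% = PAD4 with RCA probe and DMSO and 100% = probe without PAD4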
GSTO1 inh conf: GSTO1 (human) inhibition, confirmation; inhibition, % at 5.96 µM; recombinant GSTO1, probe fluorescence polarization; shares compounds with GSTO1 inh; actives 54% (n = 2,400);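 active = inhibition above the primary screen's cutoff, its mean inhibition plus 3 SD, cut at about 35% in these data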;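 note: loss of polarization as inhibitors block binding of rhodamine sulfonate ester activity probe; 0% = GSTO1 with DMSO and 100% = wells lacking GSTO1 enzyme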
PAD4 FP conf: PAD4 (human) inhibition, confirmed; inhibition, % at 6.36 µM; AID 488796; shares compounds with PAD4 FP inh; recombinant PAD4, RCA probe fluorescence polarization; actives 28% (n = 1,200);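 active = mean inhibition across replicates above the hit cutoff set by the earlier primary screen, cut at about 15% in these data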;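 note: inhibitors block active-site labeling by the probe so polarization falls; 0% = PAD4 with probe and DMSO and 100% = probe without PAD4 enzyme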
* = called active by the depositor. Most compounds without a hit are left out; they make up all but 2.2% or so of the library.

O=c1[nH]c(Nc2ccccc2)cc2cc(Br)ccc12 was read as UBC13 inh -68, Rin1-Abl PPI inh -1, GSTO1 inh 58*, Apaf-1 inh 98*, PAD4 FP inh 64*, GSTO1 inh conf 19 and PAD4 FP conf -6.
`Cc1ccsc1C=Nc1ccc(O)cc1` gave UBC13 inh -18, Rin1-Abl PPI inh -1, GSTO1 inh 92*, Apaf-1 inh 94*, PAD4 FP inh 30*, GSTO1 inh conf 37* and PAD4 FP conf -5.
`COc1ccc(CN(C)C(=O)c2cccc(S(=O)(=O)N3CCc4ccccc43)c2)c(OC)c1` gave UBC13 inh 3, Rin1-Abl PPI inh 2, Apaf-1 inh 17 and PAD4 FP inh -2.
Screening COc1cc(NC(=O)c2cc(C)nc3ccccc23)cc(OC)c1OC returned UBC13 inh 1, Rin1-Abl PPI inh 2, GSTO1 inh 10, Apaf-1 inh -3, UBC9 SUMO inh 1, PAD4 FP inh 29* and PAD4 FP conf 5.
CCN(CC)CCCN1C=C2C(=O)C(C)(OC(=O)C3CCCC3)C(=O)C(c3ccccc3)=C2C=C1CCCC(=O)OC (centres undefined) was read as UBC13 inh -68, Rin1-Abl PPI inh -3, GSTO1 inh 6, Apaf-1 inh 14, UBC9 SUMO inh 2 and PAD4 FP inh 0.
Cc1ccc(NC(=O)CC(=O)Nc2ccc(C)c(C)c2)cc1C was read as UBC13 inh 0, Rin1-Abl PPI inh -2, GSTO1 inh -2, Apaf-1 inh 12, UBC9 SUMO inh 16 and PAD4 FP inh -1.
Screening Cc1cc(NS(C)(=O)=O)c(=O)n(Cc2cccc(C(F)(F)F)c2)c1 returned Rin1-Abl PPI inh -4.
`O=C(O)CCC(=O)OCCCc1cc2ccccc2c(=O)o1` gave UBC13 inh -10, Rin1-Abl PPI inh 0, Apaf-1 inh 19 and PAD4 FP inh 3.
For CCNc1ccc2noc3c2c1C(=O)c1ccccc1-3 the results were UBC13 inh inactive, Rin1-Abl PPI inh -28, GSTO1 inh 94*, Apaf-1 inh 8, UBC9 SUMO inh -103, PAD4 FP inh 112*, GSTO1 inh conf 76* and PAD4 FP conf 102*.
COC(=O)C(N)Cc1ccc(O)c(O)c1 (centres undefined) was read as UBC13 inh 9, Rin1-Abl PPI inh 1, GSTO1 inh 90*, Apaf-1 inh -4, UBC9 SUMO inh 9, PAD4 FP inh 3 and GSTO1 inh conf 3.
For CCCS(=O)(=O)NC(=O)C1(C)CCCN(C(=O)c2cc(C)nn2C(C)(C)C)C1 (centres undefined) the results were Rin1-Abl PPI inh -3.
`O=C(NCC(=O)N1CCN(Cc2ccccc2)CC1)c1cc(Cl)cc([N+](=O)[O-])c1` gave UBC13 inh 1, Rin1-Abl PPI inh -2, Apaf-1 inh 2 and PAD4 FP inh 5.
`COc1ccccc1N1C(=O)CC(Nc2ccc(N3CCOCC3)cc2)C1=O` (centres undefined) gave UBC13 inh -22, Rin1-Abl PPI inh 0, GSTO1 inh 5, Apaf-1 inh 6, UBC9 SUMO inh 11, PAD4 FP inh 24* and PAD4 FP conf 2.
Screening O=C(O)C(C(O)c1ccccc1)[n+]1ccccc1 (centres undefined) returned UBC13 inh -5, Rin1-Abl PPI inh 2, GSTO1 inh 7, Apaf-1 inh 0 and PAD4 FP inh 1.
`Cc1ccccc1-n1ccnc1SCC(=O)NCC1CCCO1` (centres undefined) gave UBC13 inh -5, Rin1-Abl PPI inh -1, GSTO1 inh -12, Apaf-1 inh 20, UBC9 SUMO inh 22 and PAD4 FP inh 1.
`Cc1ccc(S(=O)(=O)Nc2ccc(O)c3cccnc23)cc1` gave UBC13 inh -20, Rin1-Abl PPI inh 0, GSTO1 inh 50*, Apaf-1 inh 10, UBC9 SUMO inh -53, PAD4 FP inh 6 and GSTO1 inh conf 0.
For CCOc1cc(CNc2ccc(N(C)C)cc2)cc(Br)c1OCC(=O)NC(C)(C)C the results were UBC13 inh -8, Rin1-Abl PPI inh 0, GSTO1 inh 81*, Apaf-1 inh 44*, UBC9 SUMO inh -95, PAD4 FP inh 23*, GSTO1 inh conf 4 and PAD4 FP conf 0.
For Cc1[nH][nH]c(=O)c1C(c1ccc(-c2ccccc2C(=O)O)o1)c1c(C)[nH][nH]c1=O the results were Rin1-Abl PPI inh 4, GSTO1 inh 70*, UBC9 SUMO inh 97, PAD4 FP inh 51*, GSTO1 inh conf 8 and PAD4 FP conf -6.
Screening Cc1cccc(NC2=C/C(=N/S(=O)(=O)c3cccs3)c3ccccc3C2=O)c1 returned Rin1-Abl PPI inh -1, GSTO1 inh 84*, UBC9 SUMO inh 24, PAD4 FP inh 28*, GSTO1 inh conf 81* and PAD4 FP conf 40*.
Screening O=C(COC(=O)c1ccc(F)cc1F)Nc1cccc(S(=O)(=O)N2CCOCC2)c1 returned UBC13 inh -4, Rin1-Abl PPI inh 2 and Apaf-1 inh 1.
`CN(C)c1ccc(N/C=C/C(=O)c2ccco2)cc1` gave UBC13 inh -68, Rin1-Abl PPI inh 4, GSTO1 inh 61*, Apaf-1 inh 5, UBC9 SUMO inh -1, PAD4 FP inh 23*, GSTO1 inh conf 7 and PAD4 FP conf -2.
Cc1cc(=O)n(-c2ccccc2Cl)[nH]1 was read as UBC13 inh 15, Rin1-Abl PPI inh 0, GSTO1 inh 48*, Apaf-1 inh 33, UBC9 SUMO inh 35, PAD4 FP inh 33*, GSTO1 inh conf 5 and PAD4 FP conf 4.
Screening CC1CN(C2CCCCC2)C(=S)NC1=O (centres undefined) returned Rin1-Abl PPI inh 0.
`Cc1ccc(S(=O)(=O)N2CCOCC2)cc1NC(=O)CN(C)C1CCS(=O)(=O)C1` (centres undefined) gave UBC13 inh 8, Rin1-Abl PPI inh 0, GSTO1 inh 13, Apaf-1 inh 2, UBC9 SUMO inh 6 and PAD4 FP inh 4.
For CCCc1ccccc1OCCNS(=O)(=O)c1cc2c(cc1C)OCC(=O)N2 the results were UBC13 inh -3, Rin1-Abl PPI inh 2, GSTO1 inh 43*, Apaf-1 inh 19, UBC9 SUMO inh 5, PAD4 FP inh 4 and GSTO1 inh conf 30.
`O=S(=O)(Nc1ccc(Br)cc1)c1cccc(NS(=O)(=O)c2cccs2)c1` gave Rin1-Abl PPI inh -1.
Screening O=C(O)/C=C/C(=O)Nc1ccc(O)cc1 returned UBC13 inh 13, Rin1-Abl PPI inh 5, GSTO1 inh 59*, Apaf-1 inh -22, UBC9 SUMO inh 88, PAD4 FP inh 60*, GSTO1 inh conf 8 and PAD4 FP conf 4.

Screening data: PubChem, several laboratories
